Reference: ChEMBL document CHEMBL1147731, “Potent 7-hydroxy-1,2,3,4-tetrahydroisoquinoline-3-carboxylic acid-based macrocyclic inhibitors of hepatitis C virus NS3 protease” (J Med Chem, 2006)
Numbered stars: 1 amine (or outer) side, 2 acyl side, 3 side chain; on linkers, the order of the positions; unused ones are H or OH. Bridge positions count the residues as written; N and C are the ends. Square brackets hold non-standard residues; d marks the D form. Peptide text beside a SMILES is read from it. * marks the point of attachment. Tic(7-O(CH2)6CO) = O=C([C@@H]1Cc2ccc(OCCCCCCC(=O)[*:3])cc2CN1[*:1])[*:2]; X1 = CCCC(N[*:1])C(=O)C(=O)[*:2]; Chg = N[C@H](C(=O)O)C1CCCCC1; Phg = N[C@H](C(=O)O)c1ccccc1; OtBu = CC(C)(C)O*

Tests used:
[1] = target: NS3 (Hepatitis C virus, UniProt A3EZJ3); assay: Inhibition of HCV NS3 protease; set-up: species or system Hepacivirus hominis
Procedure, shortened: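 Continuous spectrophotometric assay with NS4A-tethered single-chain NS3 serine protease, following cleavage of chromogenic ester substrates. Inhibition constants (Ki*) were determined. Compounds were tested as a mixture of two P1 diastereomers because pure P1 isomers racemized extensively under the assay conditions.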

[2] = AUC in rat administered sc; format: ADME, organism-based; settings: plasma
[3] = Oral bioavailability in rat; format: ADME, organism-based; settings: in vivo
[4] = AUC in rat administered po; format: ADME, organism-based; settings: plasma

Sequence of NS3 (A3EZJ3 whole entry): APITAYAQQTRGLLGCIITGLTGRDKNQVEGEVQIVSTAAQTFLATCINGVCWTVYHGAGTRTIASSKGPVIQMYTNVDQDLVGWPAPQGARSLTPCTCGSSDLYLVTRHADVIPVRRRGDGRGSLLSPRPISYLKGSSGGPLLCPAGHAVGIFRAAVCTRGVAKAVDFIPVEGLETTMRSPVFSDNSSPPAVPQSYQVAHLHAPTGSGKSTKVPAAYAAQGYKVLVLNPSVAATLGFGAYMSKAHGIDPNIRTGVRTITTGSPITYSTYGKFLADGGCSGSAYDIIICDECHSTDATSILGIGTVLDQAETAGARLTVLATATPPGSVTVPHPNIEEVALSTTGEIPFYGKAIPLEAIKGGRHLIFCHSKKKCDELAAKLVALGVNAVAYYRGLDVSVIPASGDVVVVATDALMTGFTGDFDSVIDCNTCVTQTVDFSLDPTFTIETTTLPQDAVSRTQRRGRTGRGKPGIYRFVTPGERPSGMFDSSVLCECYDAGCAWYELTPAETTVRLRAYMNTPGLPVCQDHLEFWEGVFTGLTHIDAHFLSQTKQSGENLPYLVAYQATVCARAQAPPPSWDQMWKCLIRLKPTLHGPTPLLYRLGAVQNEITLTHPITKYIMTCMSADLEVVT

SMILES | Ki [1] [nM] | AUC [2] [µM·h] | bioavailability [3] [%] | AUC [4] [µM·h]
CCCC(NC(=O)[C@@H]1Cc2ccc3cc2CN1C(=O)[C@H](C1CCCCC1)NC(=O)CCCCCCO3)C(=O)C(=O)NCC(=O)NCc1ccccc1 (stereo not given in full) | 2000 |  |  | 
CCCC(NC(=O)[C@@H]1Cc2ccc3cc2CN1C(=O)[C@H](C1CCCCC1)NC(=O)CCCCCCO3)C(=O)C(=O)NCC(=O)OCc1ccccc1 (stereo not given in full) | 1700 |  |  | 
CCCC(NC(=O)[C@@H]1Cc2ccc3cc2CN1C(=O)[C@H](C1CCCCC1)NC(=O)CCCCCCO3)C(=O)C(=O)NCC(=O)N[C@H](C(=O)N(C)C)c1ccccc1 (stereo not given in full) ([Chg][Tic(7-O(CH2)6CO)][X1]G[Phg]-NMe2; lactam N-2) | 21 | 5.5 | < 10 | 0.27
CCCC(NC(=O)[C@@H]1Cc2ccc3cc2CN1C(=O)[C@H](C1CCCCC1)NC(=O)CCCCCCO3)C(=O)C(=O)NCC(=O)N[C@H](C(=O)O)c1ccccc1 (stereo not given in full) ([Chg][Tic(7-O(CH2)6CO)][X1]G[Phg]-OH; lactam N-2) | 15 |  |  | 

Second part, the compound after the results:

Ki [1] [nM] | AUC [2] [µM·h] | bioavailability [3] [%] | AUC [4] [µM·h] | SMILES
2100 |  |  |  | CCCC(NC(=O)[C@@H]1Cc2ccc3cc2CN1C(=O)[C@H](C1CCCCC1)NC(=O)CCCCCCO3)C(=O)C(N)=O (stereo not given in full)
3000 |  |  |  | CCCC(NC(=O)[C@@H]1Cc2ccc3cc2CN1C(=O)[C@H](C1CCCCC1)NC(=O)CCCCCCO3)C(=O)C(=O)NCC(=O)O (stereo not given in full)
260 |  |  |  | CCCC(NC(=O)[C@@H]1Cc2ccc3cc2CN1C(=O)[C@H](C1CCCCC1)NC(=O)CCCCCCO3)C(=O)C(=O)NCC(=O)N[C@H](C(=O)OC(C)(C)C)c1ccccc1 (stereo not given in full) ([Chg][Tic(7-O(CH2)6CO)][X1]G[Phg]-OtBu; lactam N-2)
